Source: PMC9161413 (ACS Omega, 2022)

Legend:
K562 cells = experiment: Cell internalization, cytofluorimetric assay, K562; assay type: cell-based, human; details: 24 h, 5 μM
Outline: (§1)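 K562 cells (RPMI-1640, 5% FBS, 37 °C, 5% CO2) and MDA-MB-231 cells (DMEM with 4500 mg/L glucose, 10% FBS, 37 °C, 10% CO2) were treated 24 h at 5 μM. Flow cytometry detected the compound's intrinsic fluorescence (λexc 405 nm, λem 421 nm). Read-out was the percentage of cells above the untreated autofluorescence threshold; at least three independent experiments.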

MDA-MB-231 cells = experiment: Cell internalization, cytofluorimetric assay, MDA-MB-231; assay type: cell-based, human; details: 24 h, 5 μM
Outline: as §1

ERK1/2 phosphorylation = ERK1/2 phosphorylation in L929 cells, western blot; assay type: cell-based, murine; details: 24 h, 5 μM
Outline: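 Subconfluent L929 cells were exposed 24 h at 5 μM in serum-free medium. Cells were lysed in RIPA with PMSF, orthovanadate and protease inhibitors, and 40–60 μg protein was resolved on 4–12 Bis-Tris gels onto PVDF. Blots were probed overnight at 4 °C for phospho- and total ERK1/2 (vinculin loading control), with fluorescent secondaries and infrared imaging. Phospho-signal was normalised to total protein; three independent experiments; one-way ANOVA with Tukey test.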

N-Cadherin expression = experiment: N-cadherin expression in L929 cells, western blot; assay type: cell-based, murine; details: 24 h, 5 μM, compared to untreated cells
Outline: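 L929 cells (subconfluent, serum-free medium) were treated 24 h at 5 μM. RIPA lysates containing phosphatase/protease inhibitors (40–60 μg protein) were separated on 4–12 Bis-Tris gels and blotted to PVDF. N-cadherin antibody was applied overnight at 4 °C, with vinculin as loading control and infrared fluorescence detection. Densitometry was normalised to total protein and expressed as percent of untreated cells; three independent experiments; ANOVA with Newman–Keuls test.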

L929 cells = experiment: Inhibition of cell proliferation, MTT assay; assay type: cell-based, murine; details: 24 h, 1–10 μM
VEGFR-1 = details: read-out: IC50 VEGFR-1; cited from earlier work
VEGFR-3 = details: read-out: IC50 VEGFR-3; cited from earlier work
FGFR-2 = details: read-out: IC50 FGFR-2; cited from earlier work
FGFR-3 = details: read-out: IC50 FGFR-3; cited from earlier work
PDGFR-α = details: read-out: IC50 PDGFR-α; cited from earlier work
PDGFR-β = details: read-out: IC50 PDGFR-β; cited from earlier work

| Compound | internalization / cell fluorescence (in words) (K562 cells) | internalization / cell fluorescence (in words) (MDA-MB-231 cells) | inhibition of ERK1/2 phosphorylation (in words) (ERK1/2 phosphorylation) | inhibition of N-Cad expression (in words) (N-Cadherin expression) | antiproliferative / cytostatic effect (in words) (L929 cells) | IC50 (VEGFR-1) [nM] | IC50 (VEGFR-3) [nM] | IC50 (FGFR-2) [nM] | IC50 (FGFR-3) [nM] | IC50 (PDGFR-α) [nM] | IC50 (PDGFR-β) [nM] |
| --- | --- | --- | --- | --- | --- | --- | --- | --- | --- | --- | --- |
| COC(=O)c1ccc2c(c1)NC(=O)/C2=C(\Nc1ccc(N(C)C(=O)CN2CCN(C)CC2)cc1)c1ccccc1 [nintedanib] | efficiently internalized | efficiently internalized | efficiently inhibits | almost by half | mild antiproliferative effect | 34 | 13 | 37 | […] | 59 | 65 |
| c(AmpLRGDL) [compound 6] |  |  | no inhibition | stronger inhibitory effect | mild antiproliferative effect |  |  |  |  |  |  |
